Laboratory results as given in ChEMBL document CHEMBL5346942, “Identification and analysis of small molecule inhibitors of FosB from Staphylococcus aureus” (RSC Med Chem, 2023).
In brackets after ≈: the same amount, converted by molar mass.

Assays:
[1] = target: T1, Metallothiol transferase FosB (Staphylococcus aureus, UniProt Q5HDM4); assay: Parabolic competitive inhibition of Staphylococcus aureus FosB using L-cysteine as substrate assessed as inhibition constant for initial binding event by absorbance based DTNB assay
T1 sequence (Q5HDM4 whole entry): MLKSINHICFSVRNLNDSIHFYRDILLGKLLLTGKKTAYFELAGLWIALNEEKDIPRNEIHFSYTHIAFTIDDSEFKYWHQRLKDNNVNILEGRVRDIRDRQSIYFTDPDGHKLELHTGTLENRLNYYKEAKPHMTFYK
How it was run: (§1)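 FosB from S. aureus, steady-state Michaelis–Menten kinetics with L-cysteine as the thiol co-substrate (instead of BSH) and varied fosfomycin. Rates read by absorbance-based DTNB assay at several fixed inhibitor concentrations. Initial velocities globally fit to a parabolic competitive model (two inhibitor molecules bind). Ki1 is the first binding event, Ki2 the second.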

[2] = target: T1, Metallothiol transferase FosB; assay: Parabolic competitive inhibition of Staphylococcus aureus FosB using L-cysteine as substrate assessed as inhibition constant for second binding event by absorbance based DTNB assay; how it was run: as §1
Staphylococcus aureus [3] = assay: Antibacterial activity against Staphylococcus aureus JE2 harboring […] assessed as reduction in bacterial growth incubated overnight by double dilution method; assay type: functional
How it was run: (§2)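 S. aureus JE2 grown overnight at 37 °C on Mueller–Hinton agar; colonies suspended in MH broth to OD600 ~0.5, diluted 1:1000 and added to serial twofold dilutions of compound (water stocks 10 mg/mL). Incubated overnight at 37 °C; MIC read visually as the well with no growth. Sterile and growth control wells included. For combinations, fosfomycin diluted along one plate axis and inhibitor along the other, before the inoculum was added.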

Staphylococcus aureus [4] = assay: Antibacterial activity against Staphylococcus aureus JE2 harboring […] assessed as reduction in bacterial growth incubated overnight in presence of fosfomycin by double dilution method; assay type: functional; how it was run: as §2
Staphylococcus aureus [5] = assay: Antibacterial activity against Staphylococcus aureus JE2 harboring […] assessed as fosfomycin MIC at 128 ug/ml incubated overnight by double dilution method; assay type: functional; conditions: dose 128 µg/ml; how it was run: as §2
HEK293 = assay: Cytotoxicity against HEK293 cells assessed as reduction in cell viability at 64 ug/ml incubated for 24 hrs by resazurin dye based fluorescence analysis; assay type: toxicity; conditions: human, hek293, 24 h, dose 64 µg/ml
How it was run: (§3)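 HEK-293 or HepG2 cells grown in DMEM with 10% FBS and 1% penicillin/streptomycin at 37 °C, 5% CO2. Positive control was 1% Triton X-100. Viability read by resazurin (2 mM stock) added for 24 h, measuring resorufin fluorescence.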

HepG2 = assay: Cytotoxicity against human HepG2 cells assessed as reduction in cell viability at 64 ug/ml incubated for 24 hrs by resazurin dye based fluorescence analysis; assay type: toxicity; conditions: hepg2, 24 h, dose 64 µg/ml; how it was run: as §3
[6] = target: T1, Metallothiol transferase FosB; assay: Competitive inhibition of Staphylococcus aureus FosB using L-cysteine as substrate assessed as inhibition constant for initial binding event by absorbance based DTNB assay
Staphylococcus aureus [7] = assay: Antibacterial activity against Staphylococcus aureus harboring FosB; assay type: functional; how it was run: as §2
Staphylococcus aureus [8] = assay: Antibacterial activity against Staphylococcus aureus lacking FosB; assay type: functional
[9] = target: T1, Metallothiol transferase FosB; assay: Inhibition of Staphylococcus aureus FosB using L-cysteine as substrate assessed as inhibition constant for initial binding event by absorbance based DTNB assay

| SMILES | Ki [1] | Ki [2] | MIC (Staphylococcus aureus [3]) | MIC (Staphylococcus aureus [4]) | MIC (Staphylococcus aureus [5]) | Activity (HEK293) | Activity (HepG2) | Ki [6] | MIC (Staphylococcus aureus [7]) | MIC (Staphylococcus aureus [8]) | Ki [9] |
| --- | --- | --- | --- | --- | --- | --- | --- | --- | --- | --- | --- |
| O=C(O)CP(=O)(O)O [FOSFONET] | 0.9 mM | 0.21 mM | > 128 µg/mL | > 128 µg/mL | 8 µg/mL | Non-Toxic | Non-Toxic |  |  |  |  |
| CC(C(=O)O)C(=O)O [METHYLMALONIC ACID] |  |  |  |  |  | Non-Toxic | Non-Toxic |  |  |  |  |
| C[C@@H](C(=O)O)P(=O)(O)O |  |  | > 128 µg/mL | > 128 µg/mL | 8 µg/mL | Non-Toxic | Non-Toxic | 0.43 mM |  |  |  |
| O=P(O)(O)CCP(=O)(O)O |  |  |  |  |  | Non-Toxic | Non-Toxic |  |  |  |  |
| C[C@@H]1O[C@@H]1P(=O)(O)O [FOSFOMYCIN] |  |  | > 128 µg/mL |  |  | Non-Toxic | Non-Toxic |  | 64 µg/mL (≈ 464 µM) | 0.5 µg/mL (≈ 3.62 µM) |  |
| CC[C@@H](O)P(=O)(O)O |  |  |  | > 128 µg/mL | 8 µg/mL | Non-Toxic | Non-Toxic |  |  |  | 1.57 mM |
| CC(C)[C@H](O)P(=O)(O)O |  |  | > 128 µg/mL | > 128 µg/mL | 8 µg/mL | Non-Toxic | Non-Toxic |  |  |  | 3.58 mM |
| C[C@H](CO)P(=O)(O)O |  |  | > 128 µg/mL | > 128 µg/mL | 8 µg/mL | Non-Toxic | Non-Toxic |  |  |  | 5.29 mM |
| O=C(O)CCP(=O)(O)O |  |  |  |  |  | Non-Toxic | Non-Toxic |  |  |  |  |
